Laboratory results: ChEMBL document CHEMBL4513216, “Probing the Open Global Health Chemical Diversity Library for Multistage-Active Starting Points for Next-Generation Antimalarials” (ACS Infect Dis, 2020)

Test: Toxicity liver stage against HepG2, at 10uM
Assay type: cell-based
Set-up: test concentration 10 uM, cell line HepG2-A16-CD81EGFP
Settings: human, HepG2-A16-CD81EGFP cells; read-out: INHIBITION
Method in brief: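 Uninfected HepG2-A16-CD81EGFP cells, 3 × 10^3 per well, 1536-well, plated on prespotted compound at 10 μM final, parasite-free screening media added to match infected plates; puromycin 10 μM positive, DMSO 0.5% negative; run in parallel with 48 h PbLuc assay at 37 °C, 5% CO2; viability by CellTiter-Glo luminescence, normalized to controls.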

| SMILES | cytotoxicity at 10 µM |
| --- | --- |
| CC(C)c1ccc(-n2cc(O)c(C(=O)N3CCC(C(N)=O)CC3)n2)cc1 | -52.6% |
| Cc1cc(CN(C)C(=O)CN2CCCC2=O)no1 | 3.05% |
| Cc1c(C(=O)NC2CC(C)(C)NC(C)(C)C2)cnn1-c1ccc(F)cc1 | -45.7% |
| CC(C)N(CC1CCCN(Cc2ccon2)C1)C(=O)OC(C)(C)C (stereo not given) | 7.09% |
| CC(C)CCN1CCN(Cc2nc(C3CC3)no2)CC1 | -8.77% |
| COCCN1CC(=O)c2sc(NC(C)C)nc2C1 | -4.91% |
| OCCNc1nccc(-c2cn3nccc3nc2C2CCCCC2)n1 | -0.085% |
| COc1ccccc1S(=O)(=O)N1CCN(C)[C@@H]2CS(=O)(=O)C[C@@H]21 | 19.3% |
| CCSCCNc1cc(C)nc2c(C)c(C)nn12 | 5.88% |
| CNc1ccnc(N2C[C@@H](C)[C@](O)(C3CC3)C2)n1 | -13.1% |
| CC(C)(O)CCc1cccc(C(=O)NCC2CN(S(C)(=O)=O)CCO2)c1 (stereo not given) | 2.29% |
| CCN1CC(CN(C)Cc2nc(-c3ccoc3)oc2C)CC1=O (stereo not given) | -5.13% |
| Cc1cccc(C)c1OC1CN(Cc2cnc(N3CCOCC3)nc2)C1 | 3.47% |
| c1ccc(CN2CCC(Nc3ncnc4c3CCNCC4)C2)cc1 (stereo not given) | 8.03% |
| O=C(O)[C@]12CN(CC3CCC3)C[C@H]1CN(c1cnccn1)C2 | 8.16% |
| O=C(NCC(O)c1ccc(F)cc1)C1CCN(C2CCCCC2)CC1 (stereo not given) | 5.67% |
| Cn1ccnc1-c1nccn1-c1cccc(CN2CCCC2)c1 | -2.36% |
| Cc1nc(O)cc(CCNC(=O)c2ccc(CN3CCCCC3)cc2)n1 | 8.61% |
| COCCN(C)C[C@@H]1CN(C(=O)c2ccc(O)c(C)c2)C[C@@H]1CO | -11.8% |
| CN(C)S(=O)(=O)c1ccc(CNC(=O)c2cn3c(n2)CNCC3)cc1 | 16.9% |
| O=C(CCn1cnnn1)N1CCCC(CO)(CCc2ccccc2)C1 (stereo not given) | 5.26% |
| CCC(C)N(Cc1cccnc1)C(=O)c1ncccc1O (stereo not given) | 14.9% |
| Cc1cc(C)c2[nH]c(=O)c(CN3CCCC(O)(CO)C3)cc2c1 (stereo not given) | -2.25% |
| Cc1c(C(=O)NCC2CCN(Cc3ccco3)C2)[nH]c2ccccc12 (stereo not given) | 6.32% |
| O=C1CN(CC[C@@H](O)c2ccccc2)CCN1c1ccccc1Cl | 1.29% |
| Cc1sc2nc(CCN)nc(N3CCC(N4CCCC4)CC3)c2c1C | -51.6% |
| CC(C)N1CC2(CCC1=O)CCN(C(=O)c1cccc(F)c1F)CC2 | -18.5% |
| CCc1cc(CN(C)Cc2nc(-c3ccc(OC)cc3F)oc2C)on1 | -3.4% |

| SMILES | cytotoxicity at 10 µM |
| --- | --- |
| Cc1[nH]ccc1C(=O)N1CCCC(c2nccn2Cc2cscn2)C1 (stereo not given) | -17.5% |
| CCn1ccnc1CN(C)C1CCCN(CCc2ccccc2)C1 (stereo not given) | -8.63% |
| Cc1nccc(CN2CCC(c3nnsc3S(C)(=O)=O)CC2)n1 | 2.86% |
| CCN1CCN(CCCNC(=O)NC(C)c2nncn2C)CC1 (stereo not given) | -12.8% |
| c1ccc(-c2ccc(CN3CCOC(Cn4cncn4)C3)cc2)cc1 (stereo not given) | 9.96% |
| Cc1cnn(CC2CN(Cc3ccc(-n4cccn4)cc3)CCO2)c1 (stereo not given) | -0.674% |
| CC(C)n1ccnc1CN1CCCN(C(=O)CN(C)C2CC2)CC1 | -3.96% |
| O=C(c1ccc(N2CCCC2)nn1)N1CCCC(n2cccn2)C1 (stereo not given) | -5.58% |
| CCN(CC)C(=O)c1nnn(-c2ccc(C)cc2)c1C1CC1 | -8.35% |
| Cn1ncc2c(=O)[nH]c(N3CCN(C(=O)c4ccsc4)CC3)nc21 | -6.17% |
| CCC(CN1CCOCC1)n1cncc1-c1ccc2c(c1)CCCN2C (stereo not given) | 8.9% |
| COc1cc(CN[C@@H]2COC[C@H]2Cc2cc(C)no2)cc(OC)c1 | 0.975% |
| Cc1c(Br)cccc1C(=O)NCC1CCNCC1 | -16% |
| Cc1cnccc1-c1cnn(CCNC(=O)C(C)(C)C)c1C1CC1 | -0.459% |
| Cn1nc(C2CCCN(Cc3cc(F)ccc3F)C2)c2nccnc21 (stereo not given) | -12.9% |
| Cc1ccc(CNC2CCc3[nH]c(=O)ccc3C2)cc1C (stereo not given) | 0.354% |
| Cn1nnc2c1CCN(CC1CC1)C2COCc1ccccc1 (stereo not given) | 6.74% |
| Cc1ccc(CN2CCC3(CC2)C(=O)N(CC(C)C)CCN3C)o1 | -0.508% |
| Cc1nccn1CCC1CCNCC1 | -2.36% |
| Cc1ccc(N2CC[C@H]3C[C@H](C(=O)NCc4ccco4)O[C@@H]3C2)cc1 | 8.8% |
| c1cnc(NC[C@H]2OC[C@@H]3CCN(Cc4cccnc4)C[C@@H]32)nc1 | -3.12% |
| O=C(c1ccsc1)N1CCc2c(COCC3CC3)cncc2C1 | 1.65% |
| O=C(N1CCCO1)[C@@]12CCO[C@@H]1CCN(Cc1cccs1)C2 | -6.36% |
| Cc1noc2nc(C3CCN(CC4=CCCOC4)CC3)cc(C(F)F)c12 | 0.307% |
| Cc1cccc(CN2C[C@@H]3COC[C@]3(CNC(=O)c3ccsc3)C2)n1 | -1.85% |
| CN1CC(=O)N(c2cnn(C)c2)CC12CCN(Cc1cccnc1)C2 (stereo not given) | -1.69% |
| Cc1ccc(-c2cc(C3=NC(=CN4CCN(C)CC4)NO3)[nH]n2)s1 | -9.45% |
